The list is not random: actives were taken first. Their share in the collection is about 3.1%.
MEKK2 WT-MEK5 = modulators of MEK5 binding to wildtype MEKK2, primary screen, biochemical, multiplex bead flow cytometry, Alexa488-MEK5; Alexa488-MEK5 binding to MEKK2 WT; actives lie on both sides; binding response (% of control), % at 10 µM; 1.1% of 290,000 active; AID 1531, 2009; in the data active means binding response below about 67% or above about 130%; inconclusive means no clear call, values can overlap the other calls; inactive means in between
MEKK3 PB1 HTS = modulators of MEKK3-MEK5 PB1 binding, primary screen, biochemical, wildtype MEKK3, multiplex bead flow cytometry, Alexa488-MEK5; Mitogen-activated protein kinase kinase kinase 3 (Homo sapiens), Q99759; binding response (% of control), % at 10 µM; 1.4% of 290,000 active; bead-based flow cytometry, Alexa488-MEK5 binding to MEKK3; actives lie on both sides; 0 = blocked by unlabeled MEK5, 100 = vehicle;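 active means binding response more than 3 SD above or below the average of its plate-row segment, actives on both sides; inconclusive means wells at one plate position flagged as instrument error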;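 further: Alexa488 bead fluorescence after subtracting the streptavidin-only scavenger bead signal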
Target sequence (Q99759 whole entry, looked up): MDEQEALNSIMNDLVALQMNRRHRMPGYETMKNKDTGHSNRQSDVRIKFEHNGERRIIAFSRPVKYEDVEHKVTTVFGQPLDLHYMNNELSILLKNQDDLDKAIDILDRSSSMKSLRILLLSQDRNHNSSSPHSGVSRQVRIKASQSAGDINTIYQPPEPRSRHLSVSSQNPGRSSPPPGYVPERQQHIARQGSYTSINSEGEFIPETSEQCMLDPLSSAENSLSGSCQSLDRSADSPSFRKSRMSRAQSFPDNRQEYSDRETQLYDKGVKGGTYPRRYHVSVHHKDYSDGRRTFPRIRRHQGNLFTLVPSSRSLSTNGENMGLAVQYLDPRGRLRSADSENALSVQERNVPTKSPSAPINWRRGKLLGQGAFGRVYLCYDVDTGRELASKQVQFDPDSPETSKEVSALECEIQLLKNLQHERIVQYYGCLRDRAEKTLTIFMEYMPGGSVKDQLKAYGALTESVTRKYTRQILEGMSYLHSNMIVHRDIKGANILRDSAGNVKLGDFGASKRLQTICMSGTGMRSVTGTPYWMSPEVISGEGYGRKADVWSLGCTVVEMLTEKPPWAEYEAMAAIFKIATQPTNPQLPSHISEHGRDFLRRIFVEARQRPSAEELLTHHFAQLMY
PREPL inh = PREPL enzyme inhibitors, primary screen, biochemical, fluorescence polarization; recombinant PREPL, fluorescence polarization activity-based probe; 0.68% of 320,000 active; Prolyl endopeptidase-like (Homo sapiens), Q4J6C6; AID 2751, 2010; inhibition, % at 5.96 µM; in the data active means inhibition above about 43%;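 further: 0% = enzyme with DMSO and 100% = wells lacking enzyme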
UBC13 inh = UBC13 polyubiquitin chain formation inhibitors, primary screen, biochemical, TR-FRET, uHTS. Ubiquitin-conjugating enzyme E2 N (Homo sapiens), P61088. 0.47% of 330,000 active. inhibition, % at 20 µM. AID 485273, 2010; in the data active means inhibition above about 45%, passing the limit was not always enough; inconclusive means no clear call, values can overlap the other calls
Target sequence (P61088 whole entry, looked up): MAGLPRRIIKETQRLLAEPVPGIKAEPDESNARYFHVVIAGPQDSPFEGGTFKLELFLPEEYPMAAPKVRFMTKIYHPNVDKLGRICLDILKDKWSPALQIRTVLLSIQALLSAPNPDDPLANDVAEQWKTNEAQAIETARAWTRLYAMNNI
MEKK2 mut-MEK5 = MEK5 binding signal on mutant MEKK2 PB1, primary screen, biochemical, multiplex bead flow cytometry, Alexa488-MEK5; percent response, % at 10 µM; 0.35% of 290,000 active; AID 1530, 2009; Alexa488-MEK5 binding to MEKK2 mutant; in the data active means percent response above about 24%, passing the limit was not always enough
Apaf-1 inh = inhibitors of human Apaf-1 apoptosome, primary screen, biochemical, DEVD-Rh110 fluorescence, uHTS. Apoptotic protease-activating factor 1 (Homo sapiens), O14727. reconstituted apoptosome caspase-3 activity. inhibition, % at 20 µM. 0.71% of 330,000 active; active means inhibition of at least 40% at 20 µM;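 further: plate controls were DMSO wells for no effect and DEVD-CHO caspase inhibitor wells for full effect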
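Assay system: Apoptosome proteins | Medium: pH 7.5 Hepes buffer with CHAPS, BSA, DTT | Also added: Cytochrome c and DEVD-Rh110 substrate | Times: 30 min plus 50 min, RT | Detection: Rhodamine 110 fluorescence at Ex 480/Em 540 nm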
MEKK2wt confirm = modulators of MEK5 binding to wildtype MEKK2, confirmation, biochemical, single concentration, multiplex bead flow cytometry; shares compounds with MEKK3 PB1 HTS; Alexa488-MEK5 binding to MEKK2 WT; actives lie on both sides; binding response (% of control), % at 10 µM; 2.4% of 5,900 active; in the data active means binding response below about 16% or above about 210%; inactive means in between
MEKK2mut confirm = mutant MEKK2 PB1-MEK5 binding signal retest – biochemical, single concentration, multiplex bead flow cytometry, confirmation. shares compounds with MEKK3 PB1 HTS. Alexa488-MEK5 binding to MEKK2 mutant. percent response, % at 10 µM. 2% of 5,900 active; in the data active means percent response mostly above about 71%, no sharp cut-off; inactive means mostly below about 38%;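 further: higher means compound restores mutant binding toward wildtype level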
MEKK3-MEK5 inh = MEKK3 wild-type PB1 binding to MEK5, inhibitors, confirmation, biochemical, bead multiplex flow cytometry, single concentration, wildtype. shares compounds with MEKK3 PB1 HTS. Alexa488-MEK5 binding to MEKK3; hits give low values. binding response (% of control), % at 10 µM. 1.8% of 5,900 active;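 active means binding response below 72% of control, or above a set upper limit, though filed actives all read lower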;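 further: 100% = DMSO only wells and 0% = binding blocked by excess unlabeled MEK5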
* marks the source's active call; other numbers are inactive results; ? = inconclusive; · = no result shown; [ ] = remark or other dose.

SMILES | MEKK2 WT-MEK5 | MEKK3 PB1 HTS | PREPL inh | UBC13 inh | MEKK2 mut-MEK5 | Apaf-1 inh | MEKK2wt confirm | MEKK2mut confirm | MEKK3-MEK5 inh
COc1ccc(NC(=O)c2ccc(F)c(F)c2)c2ccccc12 | 102.0 | 101.0 | -5.2 | -4.2 | 4.0 | 16.0 | · | · | ·
CCN(CC(=O)Nc1c(F)cccc1F)C(=O)c1ccc(NC(=O)CC2SC(N3CCCC3)=NC2=O)cc1 (centres undefined) | · | · | 0.8 | -1.6 | · | 0.2 | · | · | ·
COc1ccc(S(=O)(=O)N(C)C(C)CCc2ccco2)cc1 (centres undefined) | 103.0 | 110.0 | -2.1 | -5.2 | 5.0 | 14.4 | · | · | ·
Nc1cccc(CP(=O)(c2ccccc2)c2ccccc2)c1 | · | · | 3.0 | -6.2 | · | -1.4 | · | · | ·
Cc1cc(C)cc(NC(=O)c2ccc(S(=O)(=O)C(F)F)cc2)c1 | 110.0 | 144.0* | -1.4 | -1.1 | 1.0 | 0.8 | 107.0 | 6.0 | 103.0
CSc1nc(Cl)cc(N(CCO)CCO)n1 | 105.0 | 103.0 | 6.6 | 4.8 | 25.0* | -9.4 | 96.0 | 0.0 | 101.0
COCCN(C)Cc1cn(-c2ccc(F)cc2F)nc1-c1ccccc1C | 102.0 | 100.0 | -15.7 | 8.3 | 3.0 | 4.2 | · | · | ·
CC(C)C(OC(=O)c1cc2sccc2n1C)C(=O)NCC1CCCO1 (centres undefined) | -2.0*[inhibitor] | 1.0*[inhibitor] | 12.9 | 4.4 | -26.0 | -13.0 | 97.0 | -9.0 | 98.0
COc1ccc(Cn2c(SCc3ccc(C)cc3)nc3cc(OC)c(OC)cc3c2=N)cc1Cl | 212.0* | 102.0 | 34.9 | 37.5 | 71.0* | 0.9 | 208.0* | 80.0* | 102.0
Fc1ccc(COc2ccc3ccccc3c2CNc2nn[nH]n2)cc1 | 96.0 | 101.0 | 1.8 | 4.7 | -3.0 | -4.4 | · | · | ·
O=C1NC(=O)C2C3c4ccccc4C(c4ccccc43)C12 (centres undefined) | 77.0 | 70.0*[inhibitor] | -0.8 | -14.9 | -38.0 | -10.9 | 99.0 | -3.0 | 103.0
CC1(C)NC(=O)N(CC(O)Cn2nnc3ccccc32)C1=O (centres undefined) | 88.0 | 80.0*[inhibitor] | 24.1 | -3.7 | -12.0 | -17.1 | 115.0 | 11.0 | 105.0
CCOC(=O)c1c(CSC(=N)N)n(-c2ccccc2)c2cc(Br)c(OC(C)=O)cc12 | 143.0* | 102.0 | -3.1 | 28.2 | 22.0 | 20.1 | 169.0 | 48.0 | 112.0
COc1ccc([N+](=O)[O-])cc1NC(=O)CSc1nc(C)cc(C)n1 | 106.0 | 108.0 | -5.2 | -6.0 | -1.0 | 6.5 | · | · | ·
CCOC(=O)C1CCN(S(=O)(=O)c2ccc(-c3ccccn3)s2)CC1 | 129.0 | 130.0* | -15.8 | -2.6 | 25.0 | 1.3 | 99.0 | -3.0 | 101.0
CN1CCN(C(=O)/C(=C\c2cccs2)NC(=O)c2ccco2)CC1 | 108.0 | 134.0* | 11.1 | -17.1 | 0.0 | 1.3 | 107.0 | 7.0 | 107.0
COC(=O)CCC(=O)OC1(C)C(=O)C2=CN(c3ccccc3)C(c3ccc(OC)cc3)=CC2=C(Br)C1=O (centres undefined) | -5.0* | 75.0*[inhibitor] | 29.8 | -101.5 | 5.0 | 23.3 | 89.0 | -4.0 | 91.0
Cc1ccc(-c2cc(-c3ccccc3)no2)cc1 | · | · | -1.5 | 4.1 | · | -7.6 | · | · | ·
CCOC(=O)c1ccc(NC(=O)Cn2nnc(-c3ccc(F)cc3)n2)cc1 | 93.0 | 100.0 | 4.8 | 0.7 | -3.0 | -4.6 | · | · | ·
O=S(=O)(Cc1ccccc1)N1CCC(N2CCN(c3ccccc3)CC2)CC1 | 117.0 | 133.0* | 4.8 | 1.3 | 5.0 | 7.9 | 111.0 | 4.0 | 104.0
Cc1cc(Nc2cccc(C(F)(F)F)c2)n2nc(C)nc2n1 | 0.0*[inhibitor] | 1.0*[inhibitor] | -7.3 | 0.6 | -65.0 | -5.9 | 106.0 | 9.0 | 108.0
Cc1ccccc1C(=O)c1cccn1CC(=O)NCCN1CCN(c2cccc(C)c2C)CC1 | 144.0* | 104.0 | 19.6 | 17.3 | 10.0 | 38.4 | 133.0 | 25.0 | 107.0
CCOC(=O)[C@@H]1[C@H]2COc3cc(OC)ccc3[C@H]2N2C(=O)N(c3ccc(OC)cc3)C(=O)[C@]12C | · | · | -94.9 | 2.0 | · | 10.8 | · | · | ·
CCOC(=O)c1c(CN2CCN(Cc3ccccc3)CC2)n(C)c2cc(Br)c(OC)cc12 | 135.0* | 105.0 | -1.7 | 12.3 | 7.0 | 31.0 | 173.0 | 38.0 | 108.0
C=CCn1c(=O)c(C(=O)Nc2ccccc2C(=O)OCC)c(O)c2ccccc21 | 108.0 | 110.0 | -9.9 | 24.3 | 12.0 | 1.6 | · | · | ·
SMILES | MEKK2 WT-MEK5 | MEKK3 PB1 HTS | PREPL inh | UBC13 inh | MEKK2 mut-MEK5 | Apaf-1 inh | MEKK2wt confirm | MEKK2mut confirm | MEKK3-MEK5 inh
N=c1c2c(ncn1CCCO)Oc1c(ccc3ccccc13)C2c1ccccc1 (centres undefined) | 135.0 | 102.0 | -3.3 | 40.7 | 18.0 | -3.6 | · | · | ·
O=S(=O)(c1ccc(F)cc1)N1CCN(CC(O)COCC2CCCO2)CC1 (centres undefined) | · | · | · | 4.2 | · | -1.1 | · | · | ·
N=c1oc2cc(O)ccc2cc1C(=O)Nc1ccc(Cl)cc1 | 98.0 | 102.0 | 7.8 | 13.9 | -1.0 | 11.0 | · | · | ·
Cc1nc2ccc(NC(=O)CSc3ccccc3)cc2s1 | · | · | -1.5 | 7.4 | · | -4.1 | · | · | ·
Cc1ccc(CSCCC(=O)NCCC2=CCCCC2)cc1 | 114.0 | 130.0* | -6.3 | 5.5 | 1.0 | 4.9 | 106.0 | 2.0 | 101.0
Cc1ccc2[nH]c(=O)c(C3=NN(C(=O)CCC(=O)O)C(c4cccs4)C3)c(-c3ccccc3)c2c1 (centres undefined) | 102.0 | 133.0* | -1.3 | -4.9 | 0.0 | -1.5 | 88.0 | -4.0 | 102.0
COc1cccc(CC2(CO)CCCN(Cc3[nH]c4ccc(C)cc4c3C)C2)c1 (centres undefined) | 157.0* | 105.0 | 8.3 | 23.4 | 46.0 | -5.9 | 140.0 | 24.0 | 103.0
CC(=O)N1CCc2cc(S(=O)(=O)N3CCc4ccccc43)ccc21 | 104.0 | 104.0 | -4.9 | -8.0 | 7.0 | 15.1 | · | · | ·
CCC(C(=O)NC1CCCC1)N(Cc1ccccc1Cl)C(=O)c1snc(C(N)=O)c1N (centres undefined) | 105.0 | 106.0 | 8.6 | 16.0 | -2.0 | 7.9 | · | · | ·
O=C(NC1CCCCC1)NC1C2CC3CC(C2)CC1C3 (centres undefined) | 110.0 | 105.0 | 4.3 | 1.3 | 10.0 | 8.1 | · | · | ·
CCN(c1ccc(NC(=O)CSCc2c(C)noc2C)cc1)C(C)C | · | · | 16.1 | 2.8 | · | 13.1 | · | · | ·
